Reference: ChEMBL document CHEMBL3804761, “Synthesis of a stable and orally bioavailable englerin analogue” (Bioorg Med Chem Lett, 2016)

Legend:
Type in all cases: functional
[1] = Growth inhibition of human SNB19 cells assessed as cell growth at 10 uM incubated for 48 hrs by sulforhodamine B assay relative to control; conditions: SNB-19, 48 h, read-out: Activity
Summary of the method: (§1)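 Run in the standard NCI 60-cell-line screen. Cells were exposed to drug for two days, and the read-out was sulforhodamine B staining. Compound was tested at a single final concentration of 10 µM in every line, and results are reported as growth percent.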

MDA-MB-435 = assay: Growth inhibition of human MDA-MB-435 cells assessed as cell growth at 10 uM incubated for 48 hrs by sulforhodamine B assay relative to control; conditions: MDA-MB-435, 48 h, read-out: Activity; summary of the method: as §1
SK-MEL-5 = assay: Growth inhibition of human SK-MEL-5 cells assessed as cell growth at 10 uM incubated for 48 hrs by sulforhodamine B assay relative to control; conditions: SK-MEL-5, 48 h, read-out: Activity; summary of the method: as §1
[2] = Growth inhibition of human UACC62 cells assessed as cell growth at 10 uM incubated for 48 hrs by sulforhodamine B assay relative to control; conditions: UACC-62, 48 h, read-out: Activity
Summary of the method: (§2)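 NCI 60-cell line standard protocol, one-dose screen: single final concentration 10 µM, 2-day drug exposure, sulforhodamine B (SRB) endpoint; read-out is growth percent relative to untreated control.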

[3] = Growth inhibition of human SKOV3 cells assessed as cell growth at 10 uM incubated for 48 hrs by sulforhodamine B assay relative to control; conditions: SK-OV-3, 48 h, read-out: Activity; summary of the method: as §1
786-0 = assay: Growth inhibition of human 786-0 cells assessed as cell growth at 10 uM incubated for 48 hrs by sulforhodamine B assay relative to control; conditions: 786-0, 48 h, read-out: Activity; summary of the method: as §1
[4] = Growth inhibition of human Caki1 cells assessed as cell growth at 10 uM incubated for 48 hrs by sulforhodamine B assay relative to control; conditions: CAKI-1, 48 h, read-out: Activity; summary of the method: as §1
SN12C [5] = assay: Growth inhibition of human SN12C cells assessed as cell growth at 10 uM incubated for 48 hrs by sulforhodamine B assay relative to control; conditions: read-out: Activity; summary of the method: as §1
[6] = Growth inhibition of human TK10 cells assessed as cell growth at 10 uM incubated for 48 hrs by sulforhodamine B assay relative to control; conditions: TK-10, 48 h, read-out: Activity; summary of the method: as §2
MDA-MB-231 = assay: Growth inhibition of human MDA-MB-231 cells assessed as cell growth at 10 uM incubated for 48 hrs by sulforhodamine B assay relative to control; conditions: MDA-MB-231, 48 h, read-out: Activity; summary of the method: as §1
[7] = Growth inhibition of human BT549 cells assessed as cell growth at 10 uM incubated for 48 hrs by sulforhodamine B assay relative to control; conditions: BT-549, 48 h, read-out: Activity; summary of the method: as §1
[8] = Growth inhibition of human RXF393 cells assessed as cell growth at 10 uM incubated for 48 hrs by sulforhodamine B assay relative to control; conditions: RXF 393, 48 h, read-out: Activity; summary of the method: as §1
[9] = Growth inhibition of human HCT15 cells incubated for 48 hrs by sulforhodamine B assay; conditions: HCT-15, 48 h; for TGI: read-out: pTGI (converted)
Summary of the method: (§3)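 NCI 60-cell-line panel, standard protocol. Cells exposed to compound for two days, growth read by sulforhodamine B staining. Tested at five 10-fold dilutions, top concentration 100 µM, to give dose-response curves.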

HT-29 = assay: Growth inhibition of human HT-29 cells incubated for 48 hrs by sulforhodamine B assay; conditions: HT-29, 48 h; for TGI: read-out: pTGI (converted); summary of the method: as §3
[10] = Growth inhibition of human SW620 cells incubated for 48 hrs by sulforhodamine B assay; conditions: SW-620, 48 h; for TGI: read-out: pTGI (converted)
Summary of the method: (§4)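 Tested in the standard NCI 60-cell-line protocol with two-day drug exposure and a sulforhodamine B endpoint. Compounds were first screened at a single final concentration of 10 µM, reported as growth percent. They were then run as five 10-fold dilutions starting from a high concentration of 100 µM to give dose-response curves.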

[11] = Growth inhibition of human SNB19 cells incubated for 48 hrs by sulforhodamine B assay; conditions: SNB-19, 48 h; for CC50: read-out: pLC50 (the source's name) (converted); for TGI: read-out: pTGI (converted); summary of the method: as §4
U-251 = assay: Growth inhibition of human U251 cells incubated for 48 hrs by sulforhodamine B assay; conditions: U-251, 48 h; for TGI: read-out: pTGI (converted); summary of the method: as §4
SK-MEL-2 = assay: Growth inhibition of human SK-MEL-2 cells incubated for 48 hrs by sulforhodamine B assay; conditions: SK-MEL-2, 48 h; for TGI: read-out: pTGI (converted); summary of the method: as §3
[12] = Growth inhibition of human UACC257 cells incubated for 48 hrs by sulforhodamine B assay; conditions: UACC-257, 48 h; for CC50: read-out: pLC50 (the source's name) (converted); for TGI: read-out: pTGI (converted); summary of the method: as §4
NCI/ADR-RES = assay: Growth inhibition of human NCI/ADR-RES cells incubated for 48 hrs by sulforhodamine B assay; conditions: for TGI: read-out: pTGI (converted); summary of the method: as §3
SN12C [13] = assay: Growth inhibition of human SN12C cells incubated for 48 hrs by sulforhodamine B assay; conditions: for CC50: read-out: pLC50 (the source's name) (converted); for TGI: read-out: pTGI (converted); summary of the method: as §4
[14] = Growth inhibition of human UO31 cells incubated for 48 hrs by sulforhodamine B assay; conditions: UO-31, 48 h; for CC50: read-out: pLC50 (the source's name) (converted); for TGI: read-out: pTGI (converted); summary of the method: as §4
[15] = Growth inhibition of human PC3 cells incubated for 48 hrs by sulforhodamine B assay; conditions: PC-3, 48 h; for CC50: read-out: pLC50 (the source's name) (converted); for TGI: read-out: pTGI (converted); summary of the method: as §3
MCF7 = assay: Growth inhibition of human MCF7 cells incubated for 48 hrs by sulforhodamine B assay; conditions: MCF7, 48 h; for CC50: read-out: pLC50 (the source's name) (converted); for TGI: read-out: pTGI (converted); summary of the method: as §3
K562 = assay: Growth inhibition of human K562 cells assessed as cell growth at 10 uM incubated for 48 hrs by sulforhodamine B assay relative to control; conditions: K562, 48 h, read-out: Activity; summary of the method: as §1
[16] = Growth inhibition of human RPMI8226 cells assessed as cell growth at 10 uM incubated for 48 hrs by sulforhodamine B assay relative to control; conditions: RPMI-8226, 48 h, read-out: Activity; summary of the method: as §1
A549 = assay: Growth inhibition of human A549/ATCC cells assessed as cell growth at 10 uM incubated for 48 hrs by sulforhodamine B assay relative to control; conditions: A549, 48 h, read-out: Activity; summary of the method: as §1
NCI-H522 = assay: Growth inhibition of human NCI-H522 cells assessed as cell growth at 10 uM incubated for 48 hrs by sulforhodamine B assay relative to control; conditions: NCI-H522, 48 h, read-out: Activity; summary of the method: as §1
[17] = Growth inhibition of human LOXIMVI cells assessed as cell growth at 10 uM incubated for 48 hrs by sulforhodamine B assay relative to control; conditions: LOX IMVI, read-out: Activity
Summary of the method: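 Single-dose screen in the NCI 60-cell-line panel at one final concentration of 10 µM. Two-day drug exposure with a sulforhodamine B endpoint. Values are growth percent for each cell line.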

## CC(C)[C@@]12C[C@@H](NC(=O)CO)[C@@](C)(O1)[C@@H]1CC[C@@H](C)[C@H]1[C@@H]2OC(=O)c1ccc2ccccc2c1
[1]
  growth at 10 µM: 97.2%
MDA-MB-435
  growth at 10 µM: 94%
SK-MEL-5
  growth at 10 µM: 93.5%
[2]
  growth at 10 µM: 85%
[3]
  growth at 10 µM: 96.4%
786-0
  growth at 10 µM: 85%
[4]
  growth at 10 µM: 52.6%
SN12C [5]
  growth at 10 µM: 66.7%
[6]
  growth at 10 µM: 102%
MDA-MB-231
  growth at 10 µM: 101%
[7]
  growth at 10 µM: 70.2%
[8]
  growth at 10 µM: 61.6%
[9]
  GI50: 16.6 µM
  LC50: 61.7 µM
  TGI: 31.6 µM
HT-29
  GI50: 17.4 µM
  LC50: 60.3 µM
  TGI: 32.4 µM
[10]
  GI50: 16.6 µM
  LC50 (50% lethal concentration): 72.4 µM
  TGI: 34.7 µM
[11]
  GI50: 16.2 µM
  CC50: 60.3 µM
  TGI: 31.6 µM
U-251
  GI50: 16.2 µM
  LC50 (concentration giving 50% net cell kill): 56.2 µM
  TGI: 30.2 µM
SK-MEL-2
  GI50: 17 µM
  LC50: 60.3 µM
  TGI: 31.6 µM
[12]
  GI50: 16.2 µM
  CC50: 64.6 µM
  TGI: 32.4 µM
NCI/ADR-RES
  GI50: 11 µM
  LC50: 57.5 µM
  TGI: 25.1 µM
SN12C [13]
  GI50: 11 µM
  CC50: 55 µM
  TGI: 24.5 µM
[14]
  GI50: 11.5 µM
  CC50: 50.1 µM
  TGI: 24 µM
[15]
  GI50: 12 µM
  CC50: 52.5 µM
  TGI: 25.1 µM
MCF7
  GI50: 15.8 µM
  CC50: 72.4 µM
  TGI: 33.9 µM
K562
  growth at 10 µM: 91.2%
[16]
  growth at 10 µM: 67.6%
A549
  growth at 10 µM: 81%
NCI-H522
  growth at 10 µM: 77.7%

## CC(C)[C@@]12C[C@@H](NC(=O)CO)[C@@](C)(O1)[C@@H]1CC[C@@H](C)[C@H]1[C@@H]2OC(=O)/C=C/C1CCCCC1
[1]
  growth at 10 µM: 103%
MDA-MB-435
  growth at 10 µM: 102%
SK-MEL-5
  growth at 10 µM: 99.3%
[2]
  growth at 10 µM: 101%
[3]
  growth at 10 µM: 103%
786-0
  growth at 10 µM: 100%
[4]
  growth at 10 µM: 88.7%
SN12C [5]
  growth at 10 µM: 86.7%
[6]
  growth at 10 µM: 94.1%
MDA-MB-231
  growth at 10 µM: 107%
[7]
  growth at 10 µM: 109%
[8]
  growth at 10 µM: 95.4%
[9]
  GI50: > 44.7 µM
  LC50: > 44.7 µM
  TGI: > 44.7 µM
HT-29
  GI50: > 44.7 µM
  LC50: > 44.7 µM
  TGI: > 44.7 µM
[10]
  GI50: > 44.7 µM
  LC50 (50% lethal concentration): > 44.7 µM
  TGI: > 44.7 µM
[11]
  GI50: > 44.7 µM
  CC50: > 44.7 µM
  TGI: > 44.7 µM
U-251
  GI50: > 44.7 µM
  LC50 (concentration giving 50% net cell kill): > 44.7 µM
  TGI: > 44.7 µM
SK-MEL-2
  GI50: > 44.7 µM
  LC50: > 44.7 µM
  TGI: > 44.7 µM
[12]
  GI50: > 44.7 µM
  CC50: > 44.7 µM
  TGI: > 44.7 µM
NCI/ADR-RES
  GI50: 40.7 µM
  LC50: > 44.7 µM
  TGI: > 44.7 µM
SN12C [13]
  GI50: > 44.7 µM
  CC50: > 44.7 µM
  TGI: > 44.7 µM
[14]
  GI50: 10 µM
  CC50: > 44.7 µM
  TGI: 30.2 µM
[15]
  GI50: > 44.7 µM
  CC50: > 44.7 µM
  TGI: > 44.7 µM
MCF7
  GI50: > 44.7 µM
  CC50: > 44.7 µM
  TGI: > 44.7 µM
K562
  growth at 10 µM: 96.5%
[16]
  growth at 10 µM: 134%
A549
  growth at 10 µM: 92%
NCI-H522
  growth at 10 µM: 88.8%

## CC(C)[C@@]12C[C@@H](NC(=O)CF)[C@@](C)(O1)[C@@H]1CC[C@@H](C)[C@H]1[C@@H]2OC(=O)/C=C/c1ccccc1
[1]
  growth at 10 µM: 104%
[17]
  growth at 10 µM: 102%
MDA-MB-435
  growth at 10 µM: 106%
SK-MEL-5
  growth at 10 µM: 110%
[2]
  growth at 10 µM: 99.6%
[3]
  growth at 10 µM: 91.3%
786-0
  growth at 10 µM: 97.3%
[4]
  growth at 10 µM: 80.9%
SN12C [5]
  growth at 10 µM: 103%
[6]
  growth at 10 µM: 104%
MDA-MB-231
  growth at 10 µM: 102%
[7]
  growth at 10 µM: 111%
K562
  growth at 10 µM: 106%
[16]
  growth at 10 µM: 94.3%
A549
  growth at 10 µM: 94.4%
NCI-H522
  growth at 10 µM: 103%
